Laboratory results as given in ChEMBL document CHEMBL3244055, “Synthesis of mono- and bifunctional alpha-methylene lactone systems as potential tumor inhibitors” (1977).
Calls of active or inactive are those of the source. The rule behind the calls is not given here.

Columns and labels:
CCRF-CEM [1] = assay: Growth inhibition of human CCRF-CEM cells after 48 hrs by cell culture assay in presence of 1 x 10^-4 M L-cysteine; type: functional; settings: read-out: ID50 (the source's name)
CCRF-CEM [2] = assay: Growth inhibition of human CCRF-CEM cells after 48 hrs by cell culture assay; type: functional; settings: read-out: ID50 (the source's name)
How it was run: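 CCRF-CEM human lymphoblastic leukemia cells, which lack cystathionase and need exogenous L-cysteine, grown in culture with test lactone; growth inhibition expressed as ID50 (M).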

CCRF-SLT = assay: Growth inhibition of human CCRF-SLT cells in presence of cystathionine; type: functional, cell-based
How it was run: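 Cystathionase-containing CCRF-SLT cell line, able to grow on cystathionine, cultured with test lactone in medium supplemented with cystathionine and, in parallel, without it; growth inhibition compared between the two media.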

SMILES	IC50 (CCRF-CEM [1]) [µM]	IC50 (CCRF-CEM [2]) [µM]	growth inhibition (GI) (CCRF-SLT)
C=C[C@@]12COC(=O)C(=C)[C@@H]1[C@H]1OC(=O)C(=C)[C@@H]1[C@@H](O)C2 [VERNOLEPIN]	0.43	–	–
C=C1C(=O)OC(C)(C)C1C (stereo not drawn)	–	21	Active
C=C1C(=O)O[C@H]2CCC[C@@H]1C2 (relative stereo)	–	16	Active
C=C1C(=O)O[C@@H]2CC[C@@H](O)[C@H]12 (relative stereo)	–	2.7	–
C=C1C(=O)OC[C@H]2[C@H]3CC[C@@H](C3)[C@@H]12	–	7	–
C=C[C@]12CC[C@H]3C(=C)C(=O)O[C@@H]3[C@H]1C(=C)C(=O)OC2	0.034	–	–
C=C[C@]12CCCC[C@H]1C(=C)C(=O)OC2 (relative stereo)	–	0.68	–
C=C(C(=O)OC)[C@H]1CCC[C@H]2C(=C)C(=O)O[C@H]12 (relative stereo)	–	2.1	–
C=C1C(=O)OC[C@@]2(CC)CC[C@H]3C(=C)C(=O)O[C@@H]3[C@@H]12	0.034	–	–
C=C1C(=O)O[C@@H]2CCC[C@@H](O)[C@H]12 (relative stereo)	–	15	Active
